Assay results from the RNAGym collection of RNA variant scans (doi:10.1126/science.aae0568).
Fewer inactive variants are shown than the library holds.

B1: tRNA (parent)
chain: GUUCCGUUGGCGUAAUGGUAACGCGUCUCCCUCCUAAGGAGAAGACUGCGGGUUCGAGUCCCGUACGGAACG

Variants of: B1
Experiment: yeast fitness relative to wild type (ratio to wild type); higher = fitter; tRNA-Arg(CCU), competitive growth, 37 C, YPD
Summary of the method: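 Amplicons of the tRNA-Arg(CCU) gene were sequenced, 100-nucleotide paired-end, from the start population and from each end population of a pooled yeast competition. The competition, in six parallel replicates, lasted 24 hours in YPD at 37°C. Fitness relative to wild type was calculated from changes in genotype frequencies. Genotypes had to have ≥ 100 starting reads, and estimates < 0.5 were set to 0.5.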

Variant | yeast fitness
C4A C33U A36C A40G | ≤ 0.5
C4A C33U C60G | 0.601
C4A C24A | 0.595
C4A C30U | 0.756
C4A G23A C33G G63C A65U | ≤ 0.5
C4A C34G C62A C66U | ≤ 0.5
C4A C11U A14G A40G G50C | ≤ 0.5
C4A C29G G68C | ≤ 0.5
C4A G23A C33G G58C | ≤ 0.5
C4A C11G U13A A20C C22U A36C | 0.705
C4A C27G U32C A36G A57G G58A C62U A70U | ≤ 0.5
C4A G6A G23A C49A U59C C62U A65U A70C | ≤ 0.5
C4A G6A C29G A57G | 0.535
C4A G17C G23C A45C A70G | ≤ 0.5
C4A G17A C27U C33U | ≤ 0.5
C4A C11G A69U | ≤ 0.5
C4A C22A G44C | ≤ 0.5
C4A C31G G51C C66A | ≤ 0.5
C4A G17C A20G C31G A37C | ≤ 0.5
C4A G9A C24U C30U A36G A57G G58A G63A C66U | ≤ 0.5
C4A C22U G68A | ≤ 0.5

Variant | yeast fitness
C4A C24A U26C C29A A36U C60U | ≤ 0.5
C4A G17A G41A | 0.525
C4A G18A C27A A37C G56A G68U | ≤ 0.5
C4A G10C C11U C27U A45U C60G | ≤ 0.5
C4A C22G A69C | 0.538
C4A C5G G51A C60U G67A | ≤ 0.5
C4A C24A G67A | ≤ 0.5
C4A C22U | 0.789
C4A C22G | 0.65
C4A C22U C27U | ≤ 0.5
C4A C30G A40U C49U | ≤ 0.5
C4A G10A G23A C55G C60A | ≤ 0.5
C4A G6A A14G A65G | ≤ 0.5
C4A G25A A40C A65C | ≤ 0.5
C4A G52C C66U | ≤ 0.5
C4A C33A C62A | 0.668
C4A C24G C62U A69C | 0.567
C4A C22U G48C | ≤ 0.5
C4A G38A C55G | ≤ 0.5
C4A C27A | 0.798
C4A C27U | 0.901

Variant | yeast fitness
C4A C27G | 0.674
C4A C11U C27G C33A A43C C46A | ≤ 0.5
C4A C11U G18A A65C | 0.505
C4A C62G C66U | ≤ 0.5
C4A C24G U28G C31U | ≤ 0.5
C4A G52C | 0.661
C4A G23C C31U C34G A43G A45C A57U | ≤ 0.5
C4A C49U A69C | 0.555
C4A G23A C24G | ≤ 0.5
C4A C5G C66U | 0.538
C4A C5G C66G | 0.597
C4A C11A G39A G41C C46A G68A | ≤ 0.5
C4A G44C A57C | ≤ 0.5
C4A C22U U28C | ≤ 0.5
C4A C29G A57G U59A A69U | ≤ 0.5
C4A C34G | 0.563
C4A G23C G56C U59A A65G | ≤ 0.5
C4A U13A C30A U32C C61G G68C | ≤ 0.5
C4A G68U | 0.831
C4A G68A | 0.962
C4A C11U A57C | ≤ 0.5

Variant | yeast fitness
C4A G25C C29G G41A C49U A65G C66U | ≤ 0.5
C4A C30G A40U C60G G63C | ≤ 0.5
C4A G6A C11A C22U C29U C55A | ≤ 0.5
C4A C33U A57G C66G | ≤ 0.5
C4A C11U U32A G38C U47A | ≤ 0.5
C4A C11G U19G U53C | 0.698
C4A U7A U59A | ≤ 0.5
C4A C11A C29G A40G | 0.574
C4A G17A C22A C31A C33A C49A | 0.525
C4A U7C U26G A65C | 0.59
C4A U7A U8G A45C | ≤ 0.5
C4A G23C C49U G58A A69C | 0.535
C4A G25C | 0.833
C4A C24G G44C A70U | ≤ 0.5
C4A C22G C29U G68C | ≤ 0.5
C4A G18A C27A A37C C61A | ≤ 0.5
C4A C29U C31U U54G A65U G67A | ≤ 0.5
C4A C29G A36U A65G C66U | ≤ 0.5
C4A G10A G23A U28C C55G C60A | ≤ 0.5
C4A C11U G56C C62G G68C | ≤ 0.5
C4A C30A G48C | ≤ 0.5
